Measured values from ChEMBL document CHEMBL1123507, “Antipicornavirus activity of substituted phenoxybenzenes and phenoxypyridines” (J Med Chem, 1986).
Converted amounts (≈) assume the structure as drawn.

Assays:
[1] = test system: HeLa; experiment: Cytotoxicity concentration in HeLa cells; type: cell-based; conditions: human
In short: (§1)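 HeLa monolayers were seeded at (1.0-1.3) × 10^5 cells/well, grown 24 h at 36 °C in 5% CO2 to 60–75% cover, then refed with maintenance medium (1-2% heat-inactivated FCS) containing two-fold serial compound dilutions made from a 200 μg/mL stock in Me2SO/medium, with final Me2SO ≤0.1%. Cells were challenged with 10-100 TCID50 virus, and CPE was read microscopically at 48 and 72 h. MIC50 was the lowest concentration giving ≥50% CPE reduction versus virus control. Cytotoxicity was the lowest concentration causing cell death, a growth change or a morphology change in uninfected cultures.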

[2] = test system: Coxsackievirus; experiment: Ratio of the MIC50 of 6-(4-Nitro-phenoxy)-nicotinonitrile compared to compound obtained in the same test for coxsackie A21; type: functional
In short: (§2)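 Relative activity was calculated as the MIC50 of the positive control 5-cyano-2-(4-nitrophenoxy)pyridine divided by the MIC50 of the test compound. Both were measured in parallel in the same HeLa CPE test (48/72 h microscopic reading) against RV-1A, RV-2 or coxsackievirus A21.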

[3] = test system: Coxsackievirus; experiment: Lowest concentration to reduce viral effect by 50% or more against coxsackie virus A21; type: functional; in short: as §1
[4] = test system: Enterovirus; experiment: Lowest concentration to reduce viral effect by 50% or more against Rhinovirus (RV)-2; type: functional; in short: as §1
[5] = test system: Enterovirus; experiment: Ratio of the MIC50 of 6-(4-Nitro-phenoxy)-nicotinonitrile compared to compound obtained in the same test for Rhinovirus (RV)-2; type: functional; in short: as §2
[6] = test system: Enterovirus; experiment: Lowest concentration to reduce viral effect by 50% or more against Rhinovirus (RV)-1A; type: functional; in short: as §1
[7] = test system: Enterovirus; experiment: Ratio of the MIC50 of 6-(4-Nitro-phenoxy)-nicotinonitrile compared to compound obtained in the same test for Rhinovirus (RV)-1A; type: functional; in short: as §2

Structure (SMILES) | MIC50 [3] | MIC50 [4] | MIC50 [6] | Toxicity [1] | Relative activity [2] | Relative activity [5] | Relative activity [7]
CS(=O)(=O)c1ccc(Oc2ccc(C#N)cc2)cc1 | 11.4 µM (≈ 3.12 µg/mL) | 45.8 µM (≈ 12.5 µg/mL) |  | 183 µM | 2.3 | 0.56 | 
CS(=O)(=O)c1ccc(Oc2ccccc2Cl)cc1 | 11 µM (≈ 3.11 µg/mL) | 44.2 µM (≈ 12.5 µg/mL) | 88 µM (≈ 24.9 µg/mL) | 88 µM | 1.2 |  | 
CC(=O)c1ccc(Oc2ccc(S(C)(=O)=O)cc2)cc1 | 17.2 µM (≈ 4.99 µg/mL) | 8.6 µM (≈ 2.5 µg/mL) | 86.2 µM (≈ 25 µg/mL) | 172 µM | 0.769 | 3 | 
N#Cc1ccc(Oc2ccc(Cl)c(Cl)c2)nc1 | 2 µM (≈ 0.53 µg/mL) | 19 µM (≈ 5.04 µg/mL) | 5 µM (≈ 1.33 µg/mL) | 377 µM | 13 | 2.7 | 4.1
N#Cc1cc([N+](=O)[O-])ccc1Oc1ccc(C(=O)c2ccccc2)cc1 | 36.3 µM (≈ 12.5 µg/mL) | > 291 µM | > 291 µM | > 291 µM | 1.4 |  | 
N#Cc1cc([N+](=O)[O-])ccc1Oc1cc(Cl)cc(Cl)c1 | 16.2 µM (≈ 5.01 µg/mL) | 8.1 µM (≈ 2.5 µg/mL) | 16.2 µM (≈ 5.01 µg/mL) | > 65 µM | 0.8 | 1.6 | 1.6
N#Cc1cc([N+](=O)[O-])ccc1Oc1ccccc1C(F)(F)F | 32 µM (≈ 9.86 µg/mL) | 3.9 µM (≈ 1.2 µg/mL) | > 324 µM | 32 µM |  | 3.3 | 
N#Cc1cc(N)ccc1Oc1ccc(Cl)c(Cl)c1 | 2.2 µM (≈ 0.614 µg/mL) | 9 µM (≈ 2.51 µg/mL) | 4.5 µM (≈ 1.26 µg/mL) | 9 µM | 11.8 |  | 
COc1ccc(Oc2ccc([N+](=O)[O-])cc2C#N)cc1 | 5.7 µM (≈ 1.54 µg/mL) | 11.6 µM (≈ 3.13 µg/mL) | 46.3 µM (≈ 12.5 µg/mL) | 93 µM | 2.2 | 2.2 | 0.56
O=S(=O)(c1ccc(Oc2ccc(Cl)c(Cl)c2)cc1)C(F)(F)F |  | 16.8 µM (≈ 6.24 µg/mL) | 33.7 µM (≈ 12.5 µg/mL) | > 135 µM |  | 1.5 | 0.39
O=[N+]([O-])c1ccc(Oc2ccc(Cl)c(Cl)c2)c([N+](=O)[O-])c1 | 19 µM (≈ 6.25 µg/mL) | > 304 µM | > 304 µM | 19 µM |  |  | 
CS(=O)(=O)c1ccc(Oc2cccc(Cl)c2)cc1 | 22.1 µM (≈ 6.25 µg/mL) | 22.1 µM (≈ 6.25 µg/mL) |  | 88 µM | 0.59 | 1.2 | 
CS(=O)(=O)c1ccc(Oc2ccc([N+](=O)[O-])cc2C#N)cc1 | 2 µM (≈ 0.637 µg/mL) | 39.3 µM (≈ 12.5 µg/mL) | > 314 µM | > 314 µM | 2.6 | 1.3 | 
COc1ccc(Oc2ccc([N+](=O)[O-])cc2C#N)cc1OC | 10.3 µM (≈ 3.09 µg/mL) | 20.7 µM (≈ 6.22 µg/mL) | > 167 µM | > 167 µM | 1.3 | 0.63 | 
N#Cc1ccccc1Oc1ccc(Cl)c(Cl)c1 | 23.7 µM (≈ 6.26 µg/mL) | > 379 µM | > 379 µM | 379 µM | 1.1 |  | 
CC(=O)c1ccc(Oc2ccc(C#N)cn2)cc1 | 53 µM (≈ 12.6 µg/mL) |  | 210 µM (≈ 50 µg/mL) | 420 µM | 0.02 |  | 
CS(=O)(=O)c1ccc(Oc2ccc(O)cc2)cc1 | > 189 µM | 94.7 µM (≈ 25 µg/mL) | 94.7 µM (≈ 25 µg/mL) | 95 µM |  |  | 
N#Cc1ccc(Oc2ccc(F)cc2)nc1 | 69 µM (≈ 14.8 µg/mL) |  | 34 µM (≈ 7.28 µg/mL) | 250 µM | 1.7 |  | 3.3
CS(=O)(=O)c1ccc(Oc2ccc(C(=O)c3ccccc3)cc2)cc1 | 0.88 µM (≈ 0.31 µg/mL) | 142 µM (≈ 50 µg/mL) | > 284 µM | > 284 µM | 5.9 |  | 
CC(=O)c1ccc(Oc2ccc(Cl)c(Cl)c2)cc1 |  | 2.2 µM (≈ 0.619 µg/mL) | 2.2 µM (≈ 0.619 µg/mL) | 49 µM |  | 11.8 | 11.8
Cc1cc(Oc2ccc(Cl)c(Cl)c2)ccc1S(C)(=O)=O | > 151 µM |  | 15.7 µM (≈ 5.2 µg/mL) | > 151 µM |  | 1.4 | 1.7
CS(=O)(=O)c1ccnc(Oc2ccc(Cl)c(Cl)c2)c1 | 5 µM (≈ 1.59 µg/mL) | 79 µM (≈ 25.1 µg/mL) | 79 µM (≈ 25.1 µg/mL) | 157 µM | 10.4 |  | 
N#Cc1cc(Oc2ccc(Cl)c(Cl)c2)ccc1[N+](=O)[O-] | 16.2 µM (≈ 5.01 µg/mL) | 16.2 µM (≈ 5.01 µg/mL) |  | 162 µM | 1.2 | 1.2 | 
N#Cc1cccc(Oc2ccc(Cl)c(Cl)c2)n1 | 23.5 µM (≈ 6.23 µg/mL) | > 378 µM | 94 µM (≈ 24.9 µg/mL) | 378 µM | 0.91 |  | 0.28
N#Cc1cc(Cl)ccc1Oc1ccc(Cl)c(Cl)c1 | 1 µM (≈ 0.299 µg/mL) | > 334 µM | > 334 µM | > 334 µM | 5.2 |  | 
C[S+]([O-])c1ccc(Oc2ccc(Cl)c(Cl)c2)nc1 (configuration not stated) | 83 µM (≈ 25.1 µg/mL) | 4 µM (≈ 1.21 µg/mL) | 2 µM (≈ 0.604 µg/mL) | 83 µM |  | 3.3 | 6.5
CSc1ccc(Oc2ccc([N+](=O)[O-])cc2C#N)cc1 | 0.87 µM (≈ 0.249 µg/mL) | 21.8 µM (≈ 6.24 µg/mL) | > 350 µM | 350 µM | 6 | 2.4 | 
O=S(=O)(O)c1ccc(Oc2ccc(Cl)c(Cl)c2)nc1 | 312 µM (≈ 99.9 µg/mL) | > 312 µM | 20 µM (≈ 6.4 µg/mL) | 312 µM |  |  | 1.3
O=S(=O)(c1ccccc1)c1ccc(Oc2ccc(Cl)c(Cl)c2)cc1 | 1.6 µM (≈ 0.607 µg/mL) | 1.6 µM (≈ 0.607 µg/mL) | 1.6 µM (≈ 0.607 µg/mL) | 3.3 µM |  |  | 
CS(=O)(=O)c1cccc(Oc2ccc(Cl)c(Cl)c2)n1 | 157 µM (≈ 50 µg/mL) | 39 µM (≈ 12.4 µg/mL) | 10 µM (≈ 3.18 µg/mL) | 157 µM |  | 0.66 | 2.6

Further lines, with some results ahead:

MIC50 [3] | MIC50 [4] | MIC50 [6] | Structure (SMILES) | Toxicity [1] | Relative activity [2] | Relative activity [5] | Relative activity [7]
8.1 µM (≈ 2.5 µg/mL) | 0.26 µM (≈ 0.0804 µg/mL) | 0.52 µM (≈ 0.161 µg/mL) | N#Cc1cc([N+](=O)[O-])ccc1Oc1cccc(Cl)c1Cl | > 65 µM | 3.2 | 50 | 25
5.7 µM (≈ 1.57 µg/mL) | 4.5 µM (≈ 1.24 µg/mL) | 4.5 µM (≈ 1.24 µg/mL) | N#Cc1cc([N+](=O)[O-])ccc1Oc1ccccc1Cl | 45 µM | 2.38 | 4.6 | 4.6
> 292 µM | 18.3 µM (≈ 6.26 µg/mL) | > 292 µM | CS(=O)(=O)c1ccc(Oc2ccc(Cl)c(Cl)c2)c(C#N)c1 | 292 µM |  | 2.8 | 
15.6 µM (≈ 5.01 µg/mL) | 3.7 µM (≈ 1.19 µg/mL) | 3.7 µM (≈ 1.19 µg/mL) | CC(=O)Nc1ccc(Oc2ccc(Cl)c(Cl)c2)c(C#N)c1 | 62 µM | 1.7 | 3.5 | 3.5
4 µM (≈ 1.28 µg/mL) | 16 µM (≈ 5.1 µg/mL) | 4 µM (≈ 1.28 µg/mL) | Clc1ccc(Oc2ccc(Br)cn2)cc1Cl | 78 µM | 6.5 | 1.6 | 6.5
3.9 µM (≈ 1.2 µg/mL) | 2 µM (≈ 0.616 µg/mL) | 8.1 µM (≈ 2.5 µg/mL) | N#Cc1cc([N+](=O)[O-])ccc1Oc1cccc(C(F)(F)F)c1 | 41 µM | 5.3 | 25.9 | 1.6
64 µM (≈ 12.6 µg/mL) |  | 64 µM (≈ 12.6 µg/mL) | N#Cc1ccc(Oc2ccccc2)nc1 | 676 µM | 0.81 |  | 0.4
18.7 µM (≈ 6.21 µg/mL) | 18.7 µM (≈ 6.21 µg/mL) | 15 µM (≈ 4.98 µg/mL) | CS(=O)(=O)c1ccc(Oc2ccc(Cl)c(Cl)c2)c(N)c1 | 19 µM |  |  | 
> 267 µM | 16.7 µM (≈ 6.05 µg/mL) | > 267 µM | CS(=O)(=O)c1ccc(Oc2ccc(Cl)c(Cl)c2)c([N+](=O)[O-])c1 | > 267 µM |  | 3.1 | 
18.5 µM (≈ 5 µg/mL) | 9.2 µM (≈ 2.49 µg/mL) | 9.2 µM (≈ 2.49 µg/mL) | COc1ccccc1Oc1ccc([N+](=O)[O-])cc1C#N | 18.5 µM |  |  | 
10.7 µM (≈ 3.09 µg/mL) | 10.7 µM (≈ 3.09 µg/mL) | > 173 µM | N#Cc1ccc(Oc2ccc(Cl)c(Cl)c2)c(C#N)c1 | > 173 µM | 3.1 | 2.4 | 
98 µM (≈ 25 µg/mL) |  | 5 µM (≈ 1.28 µg/mL) | Nc1ccc(Oc2ccc(Cl)c(Cl)c2)nc1 | 88 µM |  |  | 4.1
157 µM (≈ 50 µg/mL) | 157 µM (≈ 50 µg/mL) | 79 µM (≈ 25.1 µg/mL) | CS(=O)(=O)c1cccnc1Oc1ccc(Cl)c(Cl)c1 | 157 µM |  |  | 
9.1 µM (≈ 2.49 µg/mL) | 45.6 µM (≈ 12.5 µg/mL) | 22.8 µM (≈ 6.24 µg/mL) | Clc1ccc(Oc2ccc(Cl)c(Cl)c2)cc1 | 91 µM | 1.4 |  | 2.3
